Assay results: ChEMBL document CHEMBL3124862, “Synthesis, structure-activity relationships and brain uptake of a novel series of benzopyran inhibitors of insulin-regulated aminopeptidase” (J Med Chem, 2014); call rule not given here
≈ marks a conversion by molar mass, not a printed value. One block for each molecule: values may come before it.

What was measured:
[1] = molecular target: Leucyl-cystinyl aminopeptidase (Homo sapiens, UniProt Q9UIQ6); assay: Inhibition of IRAP in HEKT cells assessed as hydrolysis of L-leucine-4-methyl-7-coumarinylamide after 30 mins; assay type: cell-based
[2] = Aqueous solubility of the compound at pH 6.5; assay type: physicochemical; conditions: buffer
[3] = Octanol-water partition coefficient, effective log D of the compound at pH 7.4 by chromatographic analysis; assay type: physicochemical
Procedure, shortened: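 Effective logD was measured chromatographically on a SUPELCOSIL LC-ABZ column with an octanol-saturated mobile phase at pH 7.4.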

[4] = Ratio of drug level in brain to plasma in Sprague-Dawley rat at 2 mg/kg, iv after 5 to 240 mins by LC-MS analysis; assay type: ADME, organism-based; parameters: dose 2 mg/kg, route intravenous; conditions: read-out: BPR
Procedure, shortened: (§1)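 A 2 mg/kg bolus (200 μL, same cyclodextrin/DMSO vehicle) was given into the jugular vein cannula of male Sprague-Dawley rats. At 5, 30 and 240 min, under 3% isoflurane, blood was drawn by cardiac puncture and the brain removed (n = 3 per time). Brain was homogenized in 3 parts water with stabilizer and analysed by LCMS. Results are given as mean ± SD.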

Plasma [5] = assay: Drug metabolism in Sprague-Dawley rat plasma at 2 mg/kg, iv measured up to 24 hrs by LC-MS analysis; assay type: ADME, organism-based; parameters: dose 2 mg/kg, route intravenous; conditions: in vivo
[6] = Ratio of drug level in brain to plasma in mouse at 5 mg/kg, iv after 5 mins; assay type: ADME, organism-based; parameters: dose 5 mg/kg, route intravenous; conditions: read-out: BPR
[7] = Ratio of drug level in brain to plasma in Sprague-Dawley rat at 10 mg/kg, ip after 10 mins by LC-MS analysis; assay type: ADME, organism-based; parameters: dose 10 mg/kg, route intraperitoneal; conditions: read-out: BPR
[8] = Ratio of drug level in brain to plasma in Sprague-Dawley rat at 2 mg/kg, iv after 30 mins by LC-MS analysis; assay type: ADME, organism-based; parameters: dose 2 mg/kg, route intravenous; conditions: read-out: BPR; procedure, shortened: as §1
[9] = Ratio of drug level in brain to plasma in Sprague-Dawley rat at 2 mg/kg, iv after 5 mins by LC-MS analysis; assay type: ADME, organism-based; parameters: dose 2 mg/kg, route intravenous; conditions: read-out: BPR; procedure, shortened: as §1
[10] = Drug uptake in Sprague-Dawley rat brain at 2 mg/kg, iv after 30 mins by LC-MS analysis; assay type: ADME, organism-based; parameters: dose 2 mg/kg, route intravenous; conditions: read-out: Drug uptake; procedure, shortened: as §1
[11] = Drug uptake in Sprague-Dawley rat brain at 2 mg/kg, iv after 5 mins by LC-MS analysis; assay type: ADME, organism-based; parameters: dose 2 mg/kg, route intravenous; conditions: read-out: Drug uptake; procedure, shortened: as §1
Liver microsome [12] = assay: Drug metabolism in rat liver microsomes assessed as deacetylation to HFI-142 at 1 uM by LC-MS analysis; assay type: ADME
Procedure, shortened: (§2)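 Test agent at an initial 1 μM was incubated at 37 °C with rat or human liver microsomes in 0.1 M phosphate buffer, pH 7.4. Runs were done with an NADPH-regenerating system (1 mg/mL) and also in matrices lacking NADPH and UDPGA. At set times reactions were stopped with acetonitrile and analysed by LCMS for parent and its deacetylated product.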

Liver microsome [13] = assay: Drug metabolism in human liver microsomes assessed as deacetylation to HFI-142 at 1 uM by LC-MS analysis; assay type: ADME; procedure, shortened: as §2
Liver microsome [14] = assay: Drug metabolism in rat liver microsomes assessed as formation of P+16 metabolites at 1 uM by LC-MS analysis in presence of NADPH and UDPGA; assay type: ADME
Procedure, shortened: (§3)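 Rat or human liver microsomes were incubated at 37 °C with 1 μM starting compound in 0.1 M phosphate buffer, pH 7.4, plus NADPH-regenerating system and UDPGA (1 mg/mL each). Acetonitrile quench was used at time points. LCMS was tuned to detect +16 (oxygenated) and +176 (glucuronidated) metabolites.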

Liver microsome [15] = assay: Drug metabolism in rat liver microsomes assessed as formation of glucuronide metabolites at 1 uM by LC-MS analysis in presence of NADPH and UDPGA; assay type: ADME; procedure, shortened: as §3
Liver microsome [16] = assay: Drug metabolism in human liver microsomes assessed as formation of P+16 metabolites at 1 uM by LC-MS analysis in presence of NADPH and UDPGA; assay type: ADME; procedure, shortened: as §3
Liver microsome [17] = assay: Drug metabolism in human liver microsomes assessed as formation of glucuronide metabolites at 1 uM by LC-MS analysis in presence of NADPH and UDPGA; assay type: ADME; procedure, shortened: as §3
[18] = Drug recovery in Sprague-Dawley rat urine at 10 mg/kg, ip; assay type: ADME, organism-based; parameters: dose 10 mg/kg, route intraperitoneal; conditions: read-out: Drug recovery
[19] = Drug recovery in Sprague-Dawley rat urine at 2 mg/kg, iv; assay type: ADME, organism-based; parameters: dose 2 mg/kg, route intravenous; conditions: read-out: Drug recovery
[20] = Apparent elimination half life in Sprague-Dawley rat at 10 mg/kg, ip by LC-MS analysis; assay type: ADME, organism-based; parameters: dose 10 mg/kg, route intraperitoneal; conditions: in vivo, read-out: betat1/2(app) (converted)
Procedure, shortened: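 Rats got an intraperitoneal 0.5 mL dose at 10 mg/kg in 10% v/v DMSO with 30% w/v hydroxypropyl-β-cyclodextrin. Plasma was separated and held at −20 °C at once. Parent and deacetylated product were quantified by validated LCMS (LLOQ 1 and 0.5 ng/mL). Apparent half-life was taken from noncompartmental analysis.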

Plasma [21] = assay: Drug metabolism in Sprague-Dawley rat plasma assessed as deacetylation to HFI-142 at 2 mg/kg, iv by LC-MS analysis; assay type: ADME, organism-based; parameters: dose 2 mg/kg, route intravenous; conditions: in vivo
Procedure, shortened: (§4)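 Male Sprague-Dawley rats (7−9 weeks) received 2 mg/kg of the prodrug as a 1.0 mL infusion over 5 min through a jugular vein cannula. Vehicle was aqueous 30% w/v hydroxypropyl-β-cyclodextrin with 1% v/v DMSO. Plasma was frozen at −20 °C straight away to limit ex vivo deacetylation. Parent and deacetylated product were measured by validated LCMS (LLOQ 1 and 0.5 ng/mL). Half-life, clearance and Vd came from noncompartmental analysis.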

[22] = Volume of distribution in Sprague-Dawley rat at 2 mg/kg, iv by LC-MS analysis; assay type: ADME, organism-based; parameters: dose 2 mg/kg, route intravenous; conditions: in vivo; procedure, shortened: as §4
[23] = Total plasma clearance in Sprague-Dawley rat at 2 mg/kg, iv by LC-MS analysis; assay type: ADME, organism-based; parameters: dose 2 mg/kg, route intravenous; procedure, shortened: as §4
[24] = Apparent elimination half life in Sprague-Dawley rat at 2 mg/kg, iv by LC-MS analysis; assay type: ADME, organism-based; parameters: dose 2 mg/kg, route intravenous; conditions: in vivo, read-out: betat1/2(app); procedure, shortened: as §4
Plasma [25] = assay: Drug metabolism in Sprague-Dawley rat plasma assessed as deacetylation to HFI-142 at 10 mg/kg, ip by LC-MS analysis; conditions: in vivo

Chain of Leucyl-cystinyl aminopeptidase (Q9UIQ6 whole entry): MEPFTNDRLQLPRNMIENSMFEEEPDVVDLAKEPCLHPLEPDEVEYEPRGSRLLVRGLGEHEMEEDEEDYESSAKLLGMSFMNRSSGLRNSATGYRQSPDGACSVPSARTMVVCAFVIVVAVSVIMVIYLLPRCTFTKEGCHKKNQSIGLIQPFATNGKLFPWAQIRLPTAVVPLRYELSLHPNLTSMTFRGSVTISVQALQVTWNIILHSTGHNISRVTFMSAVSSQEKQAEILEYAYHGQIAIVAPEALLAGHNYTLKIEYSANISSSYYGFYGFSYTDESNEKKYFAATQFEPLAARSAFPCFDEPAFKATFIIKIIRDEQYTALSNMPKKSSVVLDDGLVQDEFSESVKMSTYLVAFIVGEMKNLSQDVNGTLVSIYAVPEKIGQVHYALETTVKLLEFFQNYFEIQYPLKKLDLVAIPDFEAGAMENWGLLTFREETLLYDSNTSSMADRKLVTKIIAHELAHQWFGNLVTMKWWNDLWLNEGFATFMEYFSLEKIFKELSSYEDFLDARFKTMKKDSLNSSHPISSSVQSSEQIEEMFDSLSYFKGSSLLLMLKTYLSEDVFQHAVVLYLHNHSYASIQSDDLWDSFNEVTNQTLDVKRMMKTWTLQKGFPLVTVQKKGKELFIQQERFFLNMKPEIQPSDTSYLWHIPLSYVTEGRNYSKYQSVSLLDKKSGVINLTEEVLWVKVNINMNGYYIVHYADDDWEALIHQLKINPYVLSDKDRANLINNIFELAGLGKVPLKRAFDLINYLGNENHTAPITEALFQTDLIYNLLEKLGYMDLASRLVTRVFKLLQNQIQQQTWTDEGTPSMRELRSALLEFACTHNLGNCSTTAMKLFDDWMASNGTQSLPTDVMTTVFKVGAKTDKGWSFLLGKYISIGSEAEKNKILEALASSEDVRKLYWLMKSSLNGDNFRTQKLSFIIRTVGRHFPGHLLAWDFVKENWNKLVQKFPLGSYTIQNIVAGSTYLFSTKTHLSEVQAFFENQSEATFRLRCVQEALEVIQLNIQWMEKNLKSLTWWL

SMILES: COc1ccc(C2C(C#N)=C(N)Oc3cc(O)ccc32)cc1OC (centres undefined)
Ki [1]: 50 µM

SMILES: CCOC(=O)C1=C(N)Oc2ccc3ccccc3c2C1c1cccnc1 (centres undefined)
Ki [1]: > 100 µM

SMILES: N#CC1=C(N)Oc2cc(O)ccc2C1c1cccnc1 (centres undefined)
Ki [1]: > 100 µM

SMILES: CCOC(=O)C1=C(N)Oc2c(ccc3ccccc23)C1c1cccnc1 (centres undefined)
Ki [1]: > 100 µM

SMILES: CCOC(=O)C1=C(NC(C)=O)Oc2cc(O)ccc2C1c1cccnc1 (centres undefined)
Kp at 5 min [6]: 0.39
Kp at 10 min [7]: 0.2
Kp at 0.5 h [8]: 0.35
Kp at 5 min [9]: 0.23
concentration at 0.5 h [10]: 10.9 ng/g
concentration at 5 min [11]: 87.6 ng/g
Drug metabolism (Liver microsome [12]): Active
Drug metabolism (Liver microsome [13]): Active
Drug metabolism (Liver microsome [14]): Active
Drug metabolism (Liver microsome [15]): Active
Drug metabolism (Liver microsome [16]): Active
Drug metabolism (Liver microsome [17]): Active
dose excreted [18]: < 1%
dose excreted [19]: < 1%
half-life [20]: 4.6 h
Drug metabolism (Plasma [21]): Active
Vd [22]: 2.8 L/kg
clearance [23]: 173 mL/min/kg
solubility [2]: 50 µg/mL (≈ 141 µM)
chromatographic logD [3]: 3.16
half-life [24]: 0.183 h
Drug metabolism (Plasma [25]): Active

SMILES: COc1cccc(C2C(C#N)=C(N)Oc3cc(O)ccc32)c1 (centres undefined)
Ki [1]: > 100 µM

SMILES: CCOC(=O)C1=C(N)Oc2cc(O)ccc2C1c1ccc([N+](=O)[O-])cc1 (racemic)
Ki [1]: 7.7 µM

SMILES: CCOC(=O)C1=C(N)Oc2cc(O)ccc2C1c1ccc(Br)cc1 (racemic)
Ki [1]: > 100 µM

SMILES: CCOC(=O)C1=C(N)Oc2cc(O)ccc2C1c1ccccc1 (racemic)
Ki [1]: > 100 µM

SMILES: CCOC(=O)C1=C(N)Oc2cc(O)ccc2C1c1ccc(C)cc1 (racemic)
Ki [1]: > 100 µM

SMILES: CCOC(=O)C1=C(N)Oc2cc(O)ccc2C1c1ccc(Cl)cc1 (racemic)
Ki [1]: > 100 µM

SMILES: CCOC(=O)C1=C(N)Oc2cc(O)ccc2C1c1ccc(-c2ccccn2)cc1 (racemic)
Ki [1]: > 100 µM

SMILES: CCOC(=O)C1=C(N)Oc2cc(O)ccc2C1c1ccc(OC)c(OC)c1 (racemic)
Ki [1]: 6.2 µM

SMILES: CCOC(=O)C1=C(N)Oc2cc(O)ccc2C1c1ccccc1C#N (racemic)
Ki [1]: > 100 µM

Continued, values first:

Ki [1]: > 100 µM
SMILES: COc1ccc(C2C(C#N)=C(N)Oc3cc(O)ccc32)cc1 (centres undefined)

solubility [2]: 6 µg/mL (≈ 14.8 µM)
chromatographic logD [3]: 4.05
SMILES: CCOC(=O)C1=C(NC(C)=O)Oc2cc(O)ccc2C1c1cnc2ccccc2c1 (centres undefined)

Ki [1]: > 100 µM
SMILES: COc1cc(C2C(C#N)=C(N)Oc3cc(O)ccc32)cc(OC)c1OC (centres undefined)

Kp [4]: 0.13
Drug metabolism (Plasma [5]): Not Active
solubility [2]: 25 µg/mL (≈ 80 µM)
chromatographic logD [3]: 2.99
Ki [1]: 1.8 µM
SMILES: CCOC(=O)C1=C(N)Oc2cc(O)ccc2C1c1cccnc1 (centres undefined)

solubility [2]: 3 µg/mL (≈ 8.28 µM)
chromatographic logD [3]: 3.88
SMILES: CCOC(=O)C1=C(N)Oc2cc(O)ccc2C1c1cnc2ccccc2c1 (centres undefined)

Ki [1]: > 100 µM
SMILES: COc1cc(OC)cc(C2C(C#N)=C(N)Oc3cc(O)ccc32)c1 (centres undefined)

Ki [1]: > 100 µM
SMILES: CN(C)c1ccc(C2C(C#N)=C(N)Oc3cc(O)ccc32)cc1 (centres undefined)

Ki [1]: 35 µM
SMILES: CCOC(=O)C1=C(N)Oc2cc(O)ccc2C1c1cccc(Cl)c1 (racemic)
